Test: Toxicity liver stage against HepG2, at 10uM
Type: cell-based
Set-up: test concentration 10 uM, cell line HepG2-A16-CD81EGFP
Conditions: human, HepG2-A16-CD81EGFP cells; read-out: INHIBITION
Outline: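 Uninfected HepG2-A16-CD81EGFP cells, 3 × 10^3 per well, 1536-well, plated on prespotted compound at 10 μM final, parasite-free screening media added to match infected plates; puromycin 10 μM positive, DMSO 0.5% negative; run in parallel with 48 h PbLuc assay at 37 °C, 5% CO2; viability by CellTiter-Glo luminescence, normalized to controls.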

Structure (SMILES)	cytotoxicity at 10 µM [%]
CCn1c(=O)n(CC)c2cc(S(N)(=O)=O)ccc21	-7.72
N#Cc1cccc(CN2C[C@@H](F)[C@@H](OCc3nc4ccccc4[nH]3)C2)c1	6
O=C(NC[C@H]1OC[C@@H](NC2COC2)[C@@H]1O)C1CCCC1	-3.11
Cn1cc(CN2C[C@@H](F)[C@@H](OCc3nc4cnccc4[nH]3)C2)cn1	6.88
COc1ccc(OC)c(NC(=O)c2c(C)cn(C)c2CC(=O)O)c1	-1.52
COC1CN(C(=O)C2CC2)CCC(=O)N(C)c2ccccc21 (centres undefined)	-8.67
CCc1nc2c(c(C)c(C)n2Cc2cccnc2)c(N)c1C	6.7
COCC(=O)N(Cc1ccc2[nH]ccc2c1)C1CC1	-2.46
CCS(=O)(=O)c1cccc(C(=O)Nc2cccc3c2C(=O)N(C)C3=O)c1	-139
COC(CNC(=O)c1cn(C)nn1)c1ccc(C)s1 (centres undefined)	-8.11
Cn1cc(CN2C[C@@H](N3CCCC3=O)[C@H]3OCCC[C@H]32)cn1	8.92
CCS(=O)(=O)N1CCc2nnc(CN(C)C(C)C)n2CC1	0.872
CC(C)CN1C(=O)CO[C@@H]2CN(C(=O)N(C)C)C[C@H]21	0.657
CC(C)CN1C(=O)CO[C@@H]2CN(C(=O)N3CCOCC3)C[C@H]21	-1.68
Cc1cccc(CN2CCCC3(CCN(c4cccnc4)C3=O)C2)n1 (centres undefined)	-1.34
COCC(=O)N1CC[C@@H]2CN(Cc3ccccc3)S(=O)(=O)[C@@H]2CC1	-0.733
OCc1nnn2c1CN(Cc1cccnc1)CCC2	10.1
CCC1=N[C@@]2(CC[C@@H]3CN(CC(=O)N(C)C)C[C@@H]32)C(=O)N1CC(C)C	8.18
COc1ncccc1CN1C[C@@H]2COC[C@]2(CNC(=O)c2ccno2)C1	8.07
O=C(O)c1cc(C2CC2)nc2c(Cl)cnn12	8.63
CNC(=O)c1cn[nH]c1C1CCN(Cc2ccccc2OC)C1 (centres undefined)	7.16
Cc1cc(N)nc(C2(C)CCCN2C(=O)Cc2ccc(F)cc2)n1 (centres undefined)	-27.5

Structure (SMILES)	cytotoxicity at 10 µM [%]
CCCNC(=O)C1(CC2CC(c3ccccc3OC)=NO2)CCOCC1 (centres undefined)	21.8
CCC(=O)N1CCC(Cc2ccccc2-c2ccccc2F)(C(N)=O)C1 (centres undefined)	-10.8
CC(=O)N1CCCC(c2ccc(Br)cn2)C1 (centres undefined)	-24.1
Cc1cc(C)nc(Nc2cncc(C3CCCN(S(C)(=O)=O)C3)n2)n1 (centres undefined)	-16.1
CCc1cccc2cc(CNCCCN3CCOCC3)c(=O)[nH]c12	-0.918
CCCn1ncc(CN2C[C@@H]3CCCN3C[C@@H]2Cc2ccccc2)c1C	-8.16
O=S(=O)(c1cccs1)N1CCCCC1c1ccn[nH]1 (centres undefined)	-3
COc1cccc(CN2CCC(c3nnc(-c4cnc(C)cn4)o3)C2)c1 (centres undefined)	-10.4
O=c1c2ccccc2nc2n1CCN(Cc1cccs1)CC2	2.39
Cc1ccc(C(=O)CC(SC2CCCCC2)C(=O)O)cc1 (centres undefined)	7.53
Cc1cc(CN2CCCN(c3ccc(C#N)cc3)CC2)no1	2.07
CCN(Cc1ccc(CN(C)C)cc1)C(=O)c1ccncc1O	-7.19
c1nc2c(c(N3CCCC(Cn4cncn4)C3)n1)CCC2 (centres undefined)	52.4
N#Cc1ccc(CNCCc2cc(F)cc3c2OCOC3)cc1	6.58
CC(=O)c1cccc(OCCCC(=O)N(C)C2CCN(C)CC2)c1	3.07
OCCN1CCN(CC2(O)CCCCC2)CC1	3.66
CN1CCC(CNC(=O)NCc2ccc(N(C)C)cc2)CC1	-1.42
CCN(CC)S(=O)(=O)c1cc(NC(=O)CCc2cscn2)ccc1C	-0.25
CC(=O)N1CCCN(CCCSc2ccccc2Cl)CC1	0.269
CNS(=O)(=O)CC(=O)NCc1cc2c(s1)CCCCC2	2.42
CCc1noc(C(C)Sc2nnc(C3CC3)n2CC(N)=O)n1 (centres undefined)	-148
Cn1c(CN2CCC(N3CCNC3=O)CC2)cc(=O)n(C)c1=O	-2.03

Structure (SMILES)	cytotoxicity at 10 µM [%]
O=c1n(CCNCc2cccc3ccccc23)nc2ccccn12	0.551
COCCn1cc(C(=O)N2CCCC2c2cc(C)on2)c2ccccc21 (centres undefined)	6.35
O=C(NC1CCN(c2cccc(C(F)(F)F)n2)CC1)C1CC1	-0.432
N#CCCCn1nnc(C2(NC(=O)c3ccccc3)CCCC2)n1	13.6
CC(C)CS(=O)(=O)CC(=O)N1CCCC1c1noc(C2CC2)n1 (centres undefined)	13.4
Cc1ccc(-n2nnc(CC(=O)N3CCN(C4CC4)CC3)c2C)cc1	-8.06
COc1ccc(-n2ccc(C(=O)N(C)C(C)C3(C)CC3)n2)cc1 (centres undefined)	-2.41
CN(CC(=O)N(CCC#N)c1ccccc1)C1CCc2ccccc21 (centres undefined)	3.15
O=C1C(NCc2cccc(O)c2)CCN1Cc1ccccc1 (centres undefined)	-0.539
CN(C(=O)CN1CCc2nn(C)c(=O)cc2C1)c1nccs1	10.4
Clc1ccccc1C1CN(CCc2ccncc2)CCO1 (centres undefined)	3.61
COCC(NC(=O)NCc1ccc(C)c(F)c1)c1ccco1 (centres undefined)	4.96
COc1ccc(CC(=O)NC(CC(=O)O)c2ccc(F)cc2)cc1OC (centres undefined)	0.902
CCc1nc(CCNC(=O)Nc2cc(C(N)=O)sc2C)cs1	24.6
NC(=O)C(CNC(=O)Cc1ccc(F)cc1)Cc1ccc(F)cc1 (centres undefined)	3.02
CN(CCCNc1cc(N2CCCC2CO)ncn1)S(C)(=O)=O (centres undefined)	-10.2
CCO[C@@H]1CCN(C(=O)c2ccc[nH]2)[C@@H]1Cc1cnn(C)c1	1.44
OC1(Cn2ccnc2)CCN(C[C@]2(O)CCCN3CCCC[C@@H]32)CC1	0.805
CCn1c(C)nnc1SCCn1cc(-c2nccs2)nn1	2.91
CC(C)CCN1CC2(CCN(C(=O)C3(C)CC3)CC2)OC1=O	1.84
Cc1cc(C(=O)N(Cc2c(C)nn(C)c2C)C(C)C)nc(C)n1	-9.85
Cc1nc(C)c(Cc2nc(C3CC3)n[nH]2)c(=O)[nH]1	2.39

Structure (SMILES)	cytotoxicity at 10 µM [%]
CCc1ncc(C(=O)N(CC)CCOC)cn1	2.24
Cc1ccc(-n2cc(CN3CCN(C)[C@@H]4CS(=O)(=O)C[C@@H]43)cn2)cc1	-8.67
NC(=O)CCn1cc(CNCCCc2csc(N)n2)c2ccccc21	3.1
COCCn1c(=O)n(Cc2ccccc2C)c2cc(C(=O)O)ccc21	-1.79
CC(=O)N1CC2(CCN(c3nccc4ccccc34)CC2)CC1C(=O)O (centres undefined)	4.65
CCc1c(O)nc(SCC(=O)N(CC)CC)n(C(C)CC)c1=O (centres undefined)	-6.65
CNS(=O)(=O)c1ccc(CN(C)Cc2nc3ccc(F)cc3[nH]2)cc1	17.2
C=C(C)COc1cccc(CNCCc2c[nH]cn2)c1	8.95
Cc1c(C(=O)N[C@H]2CN(CCS(C)(=O)=O)C[C@@H]2C2CC2)cnn1C	7.02
Cc1nc(C(C)NC(=O)c2cn(C/C=C/c3ccccc3)nn2)n[nH]1 (centres undefined)	10.7
Cn1ccn2ncc(C(=O)NCc3cccnc3N3CCCC(O)C3)c12 (centres undefined)	-8.01
Cc1ncc(S(C)(=O)=O)c(N(C)CCCc2cnn(C)c2)n1	-1.07
COCCn1cnnc1CCNc1cc(C)nc2ccnn12	-1.42
O=C(NCc1cn2c(n1)SCC2)c1ccc(CN2CCCCC2)cc1	-1.08
CN(CCCc1cnn(C)c1)C(=O)C1CCOC1 (centres undefined)	-13.4
Cc1cc(NCC2CCCO2)cc(=O)n1C (centres undefined)	-8.19
O=C1NC(=O)c2c3c(nc(O)c21)CCCC3	-4.69
Cc1nc(CN2CCCC(NCc3nc4ccccc4s3)C2)no1 (centres undefined)	-0.84
CC(C)c1noc(CN2CCCC2c2noc(C(C)C)n2)n1 (centres undefined)	-5.89
CCN(Cc1nc2c(cnn2C)c(=O)[nH]1)Cc1ccco1	-2.8
CNC(=O)CCNC(=O)CCc1c(C)nc2cc(O)nn2c1C	-2.7
O=C(c1ccc(N2CCCC2)nn1)N1CCCC(n2ccnc2)C1 (centres undefined)	-16.2

Structure (SMILES)	cytotoxicity at 10 µM [%]
CC(=O)c1cccc(NC(=O)CCn2nc(-c3cccs3)oc2=O)c1	-4.47
CC(C(=O)Nc1ccc(N2CCCCC2)nc1)n1cncn1 (centres undefined)	-31.2
N#Cc1ccc(S(=O)(=O)NC(=O)COc2ccc3c(c2)CCC3)cc1	-9.36
Cc1cc(C)n(CC2CN(Cc3cnc(C)s3)CCO2)n1 (centres undefined)	-19.7
CC(NC(=O)c1ccsc1)c1ccc2c(c1)NC(=O)CO2 (centres undefined)	-11.7
Cc1cccc(NC2CCN(C(=O)Nc3ccccn3)CC2)n1	-7.92
Cn1c(C2CC2)nc2c1CCN(CCOc1ccccc1C#N)C2	-29.8
Cc1nn(C)c(Cl)c1C1CCCN1CC(=O)NCc1ccco1 (centres undefined)	1.48
CC(C)CN(CCc1ccccc1)Cc1nc2c(cnn2C)c(=O)[nH]1	-6.94
CCc1nc(C)c(C(=O)NCCNc2ncccn2)s1	-2.16
Cc1ccc(-c2cc(CNC(=O)N3CCC(CO)CC3)on2)cc1	-7.69
Cc1cnn(C2CCCN(C(=O)c3cnc4ccccc4n3)C2)c1 (centres undefined)	-10.7
O=C(NCCNc1ncccn1)N1CCSCC1	-8.26
O[C@@]1(c2ccccn2)CC[C@H]2CN(Cc3ccccn3)C[C@H]21	-4.97
Cn1ccnc1NC[C@@H]1CCC[C@@H]2CN(Cc3nccs3)C[C@@H]21	14
CS(=O)(=O)N1C[C@@H](Oc2ccccn2)[C@H]2OCCC[C@H]21	7.78
Cc1cc(NCCO)nc(N2CCC(Cc3ccccc3)CC2)c1C#N	4.35
Cc1nnc(N2C[C@@H]3CCCO[C@@H]3[C@H](N3CCCC3=O)C2)s1	17.4
CCOCC1CN(S(=O)(=O)N(C)C)Cc2cnn(CC)c21 (centres undefined)	2.26
Cc1ccc2nc(C3CCN(CC4CC4)CC3)nn2c1	0.806
O=C(NC[C@]12COC[C@H]1CN(Cc1cccnc1)C2)c1ccno1	4.35

Source: ChEMBL document CHEMBL4513216, “Probing the Open Global Health Chemical Diversity Library for Multistage-Active Starting Points for Next-Generation Antimalarials” (ACS Infect Dis, 2020)
